# dFosB activator – enhances mouse delta FosB homodimer DNA binding; P13346; purified delta FosB, TAMRA-CDK5 oligo fluorescence polarization; percent of positive-control signal above neutral wells; activation, % at 25 µM; hit rate 0.99% among 340,000; AID 493131;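 active means mean activation above about 17%, with every replicate also reaching it, limit read from the data, passing the limit was not always enough; inconclusive means only one of the two conditions met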
# Target sequence (P13346 whole entry, looked up): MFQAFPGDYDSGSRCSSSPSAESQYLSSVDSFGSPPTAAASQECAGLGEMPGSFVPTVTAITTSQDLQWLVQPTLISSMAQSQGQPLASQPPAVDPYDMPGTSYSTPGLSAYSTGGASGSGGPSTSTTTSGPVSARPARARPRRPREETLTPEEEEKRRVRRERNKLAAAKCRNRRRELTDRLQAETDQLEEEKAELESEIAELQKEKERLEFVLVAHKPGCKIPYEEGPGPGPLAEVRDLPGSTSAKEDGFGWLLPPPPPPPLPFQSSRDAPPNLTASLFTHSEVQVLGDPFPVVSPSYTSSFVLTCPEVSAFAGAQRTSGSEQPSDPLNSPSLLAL
# FGF22 binding – shifts melting point of recombinant human FGF22; Q9HCT0; recombinant FGF22 thermal shift, SYPRO orange fluorescence; percent of sucrose octasulfate shift, DMSO zero; activity (Tm shift, normalised), % at 9.99 µM; hit rate 1.5% among 340,000; AID 651658;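 active means mean Tm shift, scaled 0 neutral to 100 positive control, at about 1.3% or above, every replicate too, limit read from the data; inconclusive means no clear call, values can overlap the other calls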
# CFTR F508del cor – correctors of CFTR F508del function in bronchial epithelial cells | CFBE cells, YFP halide quenching; stimulated with forskolin plus potentiator P3; % fluorescence drop versus neutral controls | activity (quench increase), % at 7.58 µM | hit rate 0.36% among 350,000 | AID 720511;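 active means mean added fluorescence quench of at least 8% versus neutral control, with both replicates also reaching 8%; inconclusive means only one of the mean or replicate conditions met; inactive means mean below 8% and not both replicates reaching 8%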;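 further: cells transiently co-express mutant CFTR-F508del with the halide-sensitive YFP; corrector assay measuring rescue of mutant channel to the surface after 24 h compound exposure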
# S100A4 MyoIIA – blocks human S100A4 binding to myosin IIA peptide; P26447; S100A4/TAMRA-MyoIIA peptide fluorescence polarization; inhibition, % at 10.7 µM; hit rate 0.14% among 360,000; AID 652163;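 active means mean inhibition of at least 70% across replicates, with every replicate also reaching that level; inconclusive means mean inhibition reaches 70% but some replicates fall short; inactive means mean inhibition below 70%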
# Target sequence (P26447 whole entry, looked up): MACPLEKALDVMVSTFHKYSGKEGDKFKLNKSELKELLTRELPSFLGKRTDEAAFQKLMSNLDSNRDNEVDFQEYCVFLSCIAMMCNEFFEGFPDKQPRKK
#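 Material: S100A4 monomer protein / Buffer or medium: 50 mM HEPES pH 7.2, 10 mM CaCl2, 100 mM KCl / Times: 5 min incubation before reading / Benchmarks: neutral control DMSO, positive control TFP / Reagent: labelled myosin peptide probe, 5 nM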
# * hit, by the source's call; ? = inconclusive; · = no result given. A selection: hits, their analogues and other compounds. The true share with any hit is near 2.2%.
SMILES,dFosB activator,FGF22 binding,CFTR F508del cor,S100A4 MyoIIA
COCc1cn([C@H]2C[C@@H]3O[C@@H](CO)CC[C@@H]3O[C@@H]2CCc2ccc(-c3ccc(OC)cc3)cc2)nn1,·,0,1,6
O=C(CSc1nc2ccccc2o1)Nc1nccs1,10,2.3*,-1,2
O=C(C[C@H]1C[C@@H]2c3cc(NS(=O)(=O)c4ccc(F)cc4)ccc3O[C@@H]2[C@@H](CO)O1)NCc1ccncc1,·,0,-4,2
CC(C)NC(=O)Nc1ccc2c(c1)CC(=O)N([C@H](C)CO)C[C@@H](C)[C@H](CN(C)C(=O)Nc1ccccc1)O2,·,0,0,1
O=C(Nc1ccccc1)n1cc(-c2ccccn2)c(N2CCOCC2)n1,9,44*,-1,-1
C[C@H]1CN([C@@H](C)CO)C(=O)Cc2cc(NC(=O)Cc3cn(C)c4ccccc34)ccc2O[C@@H]1CN(C)C(=O)Nc1ccc(C(F)(F)F)cc1,·,0,-2,-6
CN1C(=O)c2cccc3c(S(=O)(=O)NCCc4ccccc4)ccc1c23,-10,0,-3,-5
CC(=O)c1cc(-c2ccccc2)n(CC(=O)Nc2cc(C)cc(C)c2)c1C,33*,·,·,·
NC(=O)c1cc(NC(=O)c2cc(Br)c(Br)s2)cc(C(N)=O)c1,5,43*,2,-1
Brc1ccc(C2Nc3cccc4cccc(c34)N2)s1,23*,0,·,-5
COc1cc2c(cc1OC)C(NC(=O)C(F)(F)F)CNC2=O (configuration not stated),-2,43*,-1,-1
COc1nccnc1NS(=O)(=O)c1ccc(NC(=O)c2cccc(C)c2)cc1,3,43*,-2,-4
CC(=O)N1Cc2cc(C(=O)NCc3cc(F)cc(F)c3)nc(-c3cccc(C4=CCCC4)c3)c2[C@H]1CCO,·,-1,6,-3
O=C(CN1C(=O)NC2(CCCCCCC2)C1=O)Nc1ccc(Br)cc1,-6,0,9.1*,-2
CC(C)[C@H](CN(N=O)[C@@H](Cc1ccccc1)CN(C)N=O)N(CCc1ccccc1)N=O,-11,0,-1,3
CC(C)CNC(=O)CSc1nnc2ccccn12,-1,43*,0,7
C[C@@H]1CN([C@H](C)CO)C(=O)Cc2cc(NC(=O)Nc3ccc(C(F)(F)F)cc3)ccc2O[C@@H]1CN(C)S(=O)(=O)c1ccc(F)cc1,·,·,2,·
CC(=O)c1ccc(NC(=O)CSc2nnc(Cn3cnc4ccccc43)o2)cc1,-5,43*,1,-3
Cn1c(=O)c2c(nc(NCCNC(=O)c3ccco3)n2Cc2ccccc2)n(C)c1=O,5,0,-2,2
Brc1ccc2c(c1)C(C1=NCCN1)c1ccccc1CS2 (configuration not stated),2,0,11*,-1
O=C(c1nn(-c2ccccc2)c(=O)c2ccccc12)N1CCN(c2ccccn2)CC1,-5,·,·,·
C[C@@H]1CCCCO[C@@H](CN(C)S(=O)(=O)c2ccc(Cl)cc2)[C@@H](C)CN([C@@H](C)CO)C(=O)c2cc(NS(=O)(=O)c3cccs3)ccc2O1,·,0,0,-4
CCCN(C)C[C@@H]1Oc2ncc(C#CC3CC3)cc2C(=O)N([C@@H](C)CO)C[C@@H]1C,·,·,0,·
COC(=O)c1nnc(-c2ccccc2)nc1OC,4,·,·,·
CN(C)c1nc(Cl)nc(N(C#N)CCOc2ccccc2)n1,-13,43*,1,-2
SMILES,dFosB activator,FGF22 binding,CFTR F508del cor,S100A4 MyoIIA
Cc1ccc(S(=O)(=O)N2CCN(C(=O)c3ccccn3)CC2)cc1,-2,43*,3,-13
CCN1[C@H](C(=O)N(C)C)[C@@H](CO)[C@@H]2Cn3c(ccc(C4=CCCC4)c3=O)[C@@H]21,·,0,·,·
COc1ccc(CC(=O)NNC(=O)CCC(=O)Nc2cc(C)ccc2C)cc1,-5,44*,-3,-3
CN(C)S(=O)(=O)c1ccc(N=Cc2c(C(F)(F)F)[nH]n(C)c2=O)cc1,3,44*,1,-5
O=C(COC(=O)c1cccnc1Cl)c1ccc(F)cc1,-12,43*,-2,5
Cc1ccc(C(=O)OCC(=O)NCc2cccs2)s1,8,0,-4,4
O=C(NC(=S)Nc1ccc(Cl)cc1)c1ccccc1,7,0,2,-1
C[C@H](CO)N1C[C@H](C)[C@H](CN(C)S(C)(=O)=O)Oc2ccc(NC(=O)Nc3cccc4ccccc34)cc2C1=O,·,0,-4,-28
CCCn1nc(C(=O)Nc2nc3ccccc3[nH]2)c2ccccc2c1=O,-7,43*,0,-2
Cc1ccc([N+](=O)[O-])cc1S(=O)(=O)Nc1cccc(S(=O)(=O)NC2=NCCC2)c1,3,45*,5,1
O=C1c2cccc3c(N4CCCCC4)ccc(c23)C(=O)N1CCO,-10,·,·,·
O=C(CCc1ccccc1Cl)NC1CCCN(c2ccc(C(F)(F)F)cn2)C1 (configuration not stated),-12,0,2,179*
CC(C)NC(=O)Nc1ccc2c(c1)C(=O)N([C@@H](C)CO)C[C@H](C)[C@H](CN(C)Cc1ccc3c(c1)OCO3)O2,·,0,1,8
Cc1ccc2cccc(Oc3ncnc4sc(C)c(C)c34)c2n1,-6,43*,0,-2
COc1ccc(CCN=C(C)C2=C(O)C(c3ccccc3)OC2=O)cc1OC (configuration not stated),-6,43*,-3,-5
CC1(C)CC(NC(=O)COc2ccccc2Cl)CC(C)(C)N1,1,44*,1,-16
Cc1ccc(S(=O)(=O)N(C)CCN(C)S(=O)(=O)c2ccc(C)cc2)cc1,4,43*,-1,-2
C[C@H]1CN([C@@H](C)CO)S(=O)(=O)c2ccc(C3=CCCCC3)cc2O[C@@H]1CN(C)C(=O)CN(C)C,·,1,1,-48

# Bioassay records as filed in PubChem BioAssay.
